Calls of active or inactive are those of the source.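 Rule for the calls: active = compounds lowering the signal whose fitted half-maximal concentration is at most ten times their top tested dose; inconclusive = flat curve with a 30 to 70% drop, or poor fit; inactive = rising signal, flat curve, or potency beyond limit.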

Experimental findings from PubChem BioAssay AID504324 (Broad Institute, 2011) are described below.

Experiment [1] concerns U2OS HRE-luciferase reporter, zinc medium, luminescence. The experiment can be described thus: HIF pathway activation under zinc exposure, dose response, mechanism study for HIF pathway activator project, U2OS HRE-luc cells, zinc medium, dry powder (AID 504324). The procedure, abridged: (§1)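 Material: human osteosarcoma U2OS cells stably expressing 3×HRE-driven luciferase reporter / Schedule: 24 h plating, then 24 h compound treatment at 37 °C / Detection: Steady-Glo luciferase luminescence / Medium: phenol red-free DMEM, 10% FBS, plus 50 µM zinc sulfate / Compound: 8-point, 3-fold compound series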

Assay in experiment [2]: as above
Particulars: U2OS HRE-luciferase reporter, zinc medium, luminescence; at 38 µM (top of the series). The procedure, abridged: as §1

Take `c1ccc(-c2nnc(-c3ccccn3)nc2Nc2cnc3ccccc3n2)cc1`: the AC50 (commonly the midpoint of the concentration-response curve, whichever way the signal moves) in experiment [1] was 10.6 µM.

In the case of `c1ccc(-c2nnc(-c3ccccn3)nc2Nc2nc3ccccc3s2)cc1`, in experiment [1], the AC50 is 5.6 µM.

With `Oc1ccc(CNC2CCc3ccccc32)c2cccnc12` (configuration not stated), the AC50 in experiment [1] was > 38 µM (inactive). Turning to `c1ccc(-c2nnc(-c3ccccn3)nc2NCC2CCOCC2)cc1`, the activity change, negative = decrease in experiment [2] was 3680% (inactive). For `O=C(NC1Cc2ccccc2C1)c1cc(-c2ccccc2)on1`, in experiment [2], the activity change, negative = decrease is 146% (inactive). The same measure, in the same setting: next, `Cc1ccccc1CNC(=O)c1cc(-c2ccccc2)on1`: 25.4% (inactive); `Cc1cccc(CNc2nc(-c3ccccn3)nnc2-c2ccccc2)c1`: 6280% (inactive); `C=CCNc1nc(-c2ccccn2)nnc1-c1ccccc1`: 5230% (inactive). On to `O=C(NCCCn1ccnc1)c1cc(-c2ccccc2)on1`, for which the activity change, negative = decrease in experiment [2] is 1800% (inactive).

`O=C(NCCN1CCCCC1)c1cc(-c2ccccc2)on1`: the activity change, negative = decrease in experiment [2] was 56.5% (inactive). The same measure, in the same setting: next, `Cc1ccc(CNc2nc(-c3ccccn3)nnc2-c2ccccc2)cc1C`: 4550% (inactive); `c1ccc(-c2nnc(-c3ccccn3)nc2NCc2cccnc2)cc1`: 3620% (inactive). Regarding `N#CC1(c2ccccc2)CCN(Cc2ccc(O)c3ncccc23)CC1`, in experiment [2], the activity change, negative = decrease was 208% (inactive).

For `c1ccc(-c2csc(Nc3nc(-c4ccccn4)nnc3-c3ccccc3)n2)cc1`, in experiment [2], the activity change, negative = decrease was 315% (inactive). With `OCC1CCN(c2nc(-c3ccccn3)nnc2-c2ccccc2)CC1`, in experiment [2], the activity change, negative = decrease is 1330% (inactive). As for `c1ccc(-c2nnc(-c3ccccn3)nc2NCCN2CCOCC2)cc1`, the activity change, negative = decrease in experiment [2] was 3780% (inactive). On the same count and under the same terms, next, `O=C(c1cc(-c2ccccc2)on1)N1CCC(CO)CC1`: 14.3% (inactive).

`CCCCNC(=O)c1cc(-c2ccccc2)on1`: the activity change, negative = decrease in experiment [2] is 1050% (inactive). Regarding `O=C(Nc1ncc(-c2ccccc2)o1)c1cc(-c2ccccc2)on1`, the activity change, negative = decrease in experiment [2] was 18.1% (inactive).

In the case of `O=C(Nc1ncc2ccccc2n1)c1cc(-c2ccccc2)on1`, in experiment [2], the activity change, negative = decrease is 152% (inactive). The same measure, in the same setting: the same measure for `OCC1CCN(Cc2ccc(O)c3ncccc23)CC1`: 29.9% (inactive); for `COc1cccc(CNc2nc(-c3ccccn3)nnc2-c2ccccc2)c1`: 4540% (inactive); for `CC(C)(C)OC(=O)N1CCN(Cc2ccc(O)c3ncccc23)CC1`: 28.3% (inactive).

For the molecule `Cn1c(-c2ccccc2)cnc1NC(=O)c1cc(-c2ccccc2)on1`, in experiment [2], the activity change, negative = decrease was 19% (inactive). For the molecule `Cc1ccc(CNc2nc(-c3ccccn3)nnc2-c2ccccc2)cc1`, in experiment [2], the activity change, negative = decrease was 6080% (inactive).

Turning to `c1ccc(CNc2nc(-c3ccccn3)nnc2-c2ccccc2)cc1`, in experiment [2], the activity change, negative = decrease is 5410% (inactive). For `c1ccc(-c2nnc(Nc3nc(-c4ccccn4)nnc3-c3ccccc3)s2)cc1`, in experiment [2], the activity change, negative = decrease is 161% (inactive).
